Measurements pooled from the literature.
PDGFRA: Platelet-derived growth factor receptor alpha (PDGFRA, Homo sapiens, UniProt P16234)
PDGFRA V561D: Platelet-derived growth factor receptor alpha (PDGFRA, Homo sapiens, UniProt P16234, V561D)
PDGFRA D842V: Platelet-derived growth factor receptor alpha (PDGFRA, Homo sapiens, UniProt P16234, D842V)

With `NS(=O)(=O)c1cc(NC(=O)Cc2ccccc2)ccc1Oc1cccc(Cl)c1` the remaining binding was 80% (PDGFRA; cell-free assay; competition with immobilised ligand; 1 µM).
For `COc1cc(-c2cc(-c3ccc(N4CCNCC4)cc3)cnc2N)cc(OC)c1OC`, the inhibition was 86% (PDGFRA V561D; enzyme activity; inhibitor; 1 µM).
`CCCOc1ccc(OC)c(F)c1C(=O)c1ccc(C(=O)N[C@@H]2CNC[C@H]2NC(=O)c2ccc3[nH]ncc3c2)cc1` has a remaining activity of 89% (PDGFRA; enzyme activity; inhibitor; 10 µM).
With `Cn1nc(C(=O)NCc2ccc(C(=O)O)cc2)cc1-c1ccc2[nH]ccc2c1` the remaining binding was 100% (PDGFRA; cell-free assay; competition with immobilised ligand; 0.1 µM).
For `CNC(=O)c1cc(Oc2ccc(NC(=O)Nc3ccc(Cl)c(C(F)(F)F)c3)cc2)ccn1`, the inhibition was 86% (PDGFRA D842V; enzyme activity; inhibitor; 0.3 µM).
The remaining activity of `Cc1cnc(NC2CCOCC2)nc1-n1cnc(C(=O)NC(CN)c2cc(F)cc(Cl)c2)c1` (stereo not drawn) is reported as 100% (PDGFRA V561D; enzyme activity; inhibitor; radiometric; 1 µM).
For `Cc1ccc(NC(=O)c2ccc(C)c(C(F)(F)F)c2)cc1C#Cc1nn(C2CCC(O)CC2)c2ncnc(N)c12` (stereo not drawn), the remaining activity was 0% (PDGFRA D842V; enzyme activity; inhibitor; 10 µM).
With `Cc1ccc(C(=O)NCc2ccsc2)cc1C#Cc1cn(C(C)C)c2ncnc(N)c12` the activity vs control was 2% (PDGFRA D842V; enzyme activity; inhibitor; 1 µM).
With `Cc1cc(NC(=O)c2cccc3cc(-c4cccc5[nH]nc(N)c45)ccc23)ccc1F` the activity vs control was 4% (PDGFRA V561D; enzyme activity; inhibitor; 0.1 µM).
